We go through 9 molecules from ChEMBL document CHEMBL2150856, “Fluorinated N,N-dialkylaminostilbenes for Wnt pathway inhibition and colon cancer repression” (J Med Chem, 2011).

Calls of active or inactive are those of the source. No cut-off for these calls is given here.

The subject of data set [1] is LS174T. In words: Inhibition of Wnt/beta-catenin in human LS174T cells assessed as effect on […] at 10 uM by Western blotting. The format is cell-based. In general terms: A western blot detects proteins with antibodies after separation by electrophoresis.
Data set [2] relates to LS174T. In words: Inhibition of Wnt/beta-catenin in human LS174T cells assessed as reduction in c-Myc protein level at 10 uM by Western blotting. The format is cell-based.
Data set [3] deals with LS174T. As to the kind of experiment: Inhibition of Wnt/beta-catenin in human LS174T cells assessed as reduction in Axin-2 protein level at 10 uM by Western blotting. In kind it is cell-based.
For data set [4], the system named is LS174T. As to the kind of experiment: Inhibition of Wnt/beta-catenin in human LS174T cells assessed as reduction in Axin-2 protein level at 30 uM by Western blotting. The format is cell-based.
Data set [5] concerns LS174T. As to the kind of experiment: Inhibition of Wnt/beta-catenin in human LS174T cells assessed as reduction in c-Myc protein level at 30 uM by Western blotting. In kind it is cell-based.
Data set [6] relates to LS174T. In words: Cytotoxicity against human LS 174T cells at 0.1 uM for 2 days by vi-cell cell viability analysis. In kind it is functional, cell-based. Put shortly: (§1)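 CRC cells treated with DMSO or inhibitor for 2d and 4d; cell number and viability counted on a Vi-Cell analyzer. HCT116 and SW480 kept in DMEM with 10% FBS; LS174T in RPMI with 5% FBS; all with 1% penicillin/streptomycin.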

In data set [7] the test system is LS174T. In words: Inhibition of Wnt/beta-catenin in human LS 174T cells assessed as reduction in TCF4 protein level at 10 uM by Western blotting. The format is cell-based.
In data set [8] the test system is LS174T. As to the kind of experiment: Inhibition of Wnt/beta-catenin in human LS174T cells assessed as reduction in Axin-2 protein level at 2.5 uM by Western blotting. In kind it is cell-based.
For data set [9], the system named is LS174T. In words: Inhibition of Wnt/beta-catenin in human LS174T cells assessed as reduction in Axin-2 protein level at 0.5 uM by Western blotting. In kind it is cell-based.
Data set [10] has as its system LS174T. As to the kind of experiment: Inhibition of Wnt/beta-catenin in human LS 174T cells assessed as reduction in pygopus2 mRNA level at 10 uM by RT-PCR analysis. In kind it is cell-based.
For data set [11], the system named is LS174T. In words: Inhibition of Wnt/beta-catenin in human LS174T cells assessed as reduction in c-Myc protein level at 0.5 uM by Western blotting. The format is cell-based.
Data set [12] relates to LS174T. In words: Antitumor activity against human LS 174T cells xenografted in C57BL/6J athymic nude mouse assessed as reduction in tumor growth at 20 mg/kg/day, ip. The format is functional, organism-based. Put shortly:
(§2)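 LS174 cells (2 × 10^6) injected subcutaneously into both flanks of 6–8 week C57BL/6J athymic nude mice; mice randomized to two groups. Daily ip dosing at 20mg/kg/day in corn oil (50 μl/mouse); controls got corn oil alone. Body weight and tumor size (digital caliper) recorded twice weekly for one month; volume V=1/2LW^2 (mm3).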
On the technique in general: In xenograft studies the graft and the host belong to different species.

For data set [13], the system named is LS174T. As to the kind of experiment: Cytotoxicity against human LS 174T cells at 0.1 uM for 4 days by vi-cell cell viability analysis. In kind it is functional, cell-based. Put shortly:
as §1

The next data set concerns Mus musculus. As to the kind of experiment: Toxicity in human LS 174T cells xenografted C57BL/6J athymic nude mouse assessed as change in body weight at 20 mg/kg/day, ip within 1 month. The note with it: in vivo. On the set-up: route intraperitoneal. The format is organism-based, LS174T. The essentials:
as §2

Data set [14] relates to LS174T. In words: Inhibition of Wnt/beta-catenin in human LS 174T cells assessed as decrease in […] in nucleus using DAPI staining at 10 uM for 24 hrs by immunofluorescent microscopy. The format is cell-based. The essentials: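 LS174 cells treated 24h with 10 μM compound or DMSO, fixed (4% paraformaldehyde, 20 min, RT), permeabilized with 0.3% Triton X-100, blocked in 5% goat serum 30 min. Stained overnight with anti-β-catenin (1:300), then Alexa-488 anti-rabbit IgG (1:500) 40 min; nuclei counterstained with DAPI; confocal imaging.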

Data set [15] relates to LS174T. In words: Inhibition of Wnt/beta-catenin in human LS174T cells assessed as reduction in c-Myc protein level at 2.5 uM by Western blotting. In kind it is cell-based.
Data set [16] deals with LS174T. In words: Inhibition of Wnt/beta-catenin in human LS 174T cells assessed as reduction in TCF4 mRNA level at 10 uM by RT-PCR analysis. In kind it is cell-based.
The subject of data set [17] is LS174T. In words: Inhibition of Wnt/beta-catenin in human LS 174T cells assessed as reduction in pygopus2 protein level at 10 uM by Western blotting. The format is cell-based.

As for `CN(C)c1ccc(/C=C/c2ccccc2)cc1`, the inhibition entry with LS174T [1], in the data set with LS174T [2] and with LS174T [3] was “inactive” throughout. Further, the inhibition result in the data set on LS174T [4] and in the data set on LS174T [5] was “Active” each time.
As for `CN(C)c1ccc(/C=C/c2c(F)ccc(F)c2F)cc1`, the inhibition entry in the data set on LS174T [1] is “inactive”. The inhibition entry in the data set with LS174T [2] and with LS174T [3] was “Active” throughout.
Consider `CN(C)c1ccc(/C=C/c2c(F)cccc2F)cc1`, for which the inhibition result in the data set with LS174T [1] and in the data set on LS174T [10] was “inactive” each time. For the same molecule, the result in the data set on LS174T [6] and in the data set with LS174T [13] was Active. Further, the inhibition result in the data set with LS174T [7], in the data set on LS174T [8], with LS174T [9], in the data set with LS174T [11], with LS174T [2] and with LS174T [3] was “Active” throughout. Further, the inhibition entry with LS174T [14], with LS174T [15], with LS174T [16] and in the data set on LS174T [17] was “Active” in each case. The “growth inhibition (GI)” value with LS174T [12] is “Active”. Also, the Activity entry in the data set on Mus musculus was “Non-toxic”.
For `CN(C)c1ccc(/C=C/c2c(F)cc(F)cc2F)cc1`, in the data set on LS174T [1], the inhibition entry is “inactive”. The inhibition entry in the data set on LS174T [2] and with LS174T [3] was “Active” in each case.
Consider `CCN(CC)c1ccc(/C=C/c2ccccc2F)cc1`, for which, in the data set on LS174T [1], the inhibition entry was “inactive”. Further, the inhibition result in the data set on LS174T [2] and in the data set on LS174T [3] was “Active” in each case.
With `Fc1ccccc1/C=C/c1ccc(N(c2ccccc2)c2ccccc2)cc1`, the inhibition entry in the data set on LS174T [1], in the data set on LS174T [2] and in the data set with LS174T [3] was “inactive” in each case.
`CN(C)c1ccc(/C=C/c2cccc(F)c2F)cc1`: in the data set with LS174T [1], the inhibition entry was “inactive”. Further, the inhibition result in the data set with LS174T [2] and in the data set with LS174T [3] was “Active” throughout.
Turning to `CN(C)c1ccccc1/C=C/c1c(F)cccc1F`, the inhibition result with LS174T [1], with LS174T [2] and with LS174T [3] was “inactive” throughout.
Regarding `CN(C)c1ccc(CCc2c(F)cccc2F)cc1`, the inhibition result in the data set with LS174T [2] and in the data set with LS174T [3] was “inactive” in each case.
